From ChEMBL document CHEMBL3867450, “Synthesis of Natural Acylphloroglucinol-Based Antifungal Compounds against Cryptococcus Species” (J Nat Prod, 2016) come the findings set out here.

SMILES strings stand for the structures. Converted amounts (≈) assume the structure as drawn. The source made the active and inactive calls. Bounds are passed on as bounds.

Series [1] can be described thus: Cytotoxicity against pig LLC-PK1 cells assessed as reduction in viable cells measured after 48 hrs by neutral red dye-based method. To be noted: pig (Sus scrofa). Format: toxicity, cell-based. The method, boiled down:
(§1)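 Vero (African green monkey kidney […]) and LLC-PK1 (pig kidney epithelial) cells were scored for viability by neutral red uptake. The top test concentration was 50 μg/mL. IC50 is the concentration causing 50% growth inhibition of the mammalian cells.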

The nature of series [2]: Selectivity index, ratio of IC50 for African green monkey Vero cells to MIC for Cryptococcus neoformans ATCC 90113. The series is classed as toxicity, cell-based. Particulars: read-out: Selectivity Index. The method, boiled down: (§2)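 Selectivity index is the mammalian-cell IC50 (neutral red assay, Vero or LLC-PK1) divided by the MIC against C. neoformans ATCC 90113 (modified CLSI method).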

Series [3] has as its system Staphylococcus aureus. As to the kind of experiment: Antibacterial activity against Staphylococcus aureus ATCC 29213 by CLSI method. The series is classed as functional.
In series [4] the test system is Cryptococcus bacillisporus. In words: Antifungal activity against Cryptococcus gattii ATCC 32609 assessed as growth inhibition measured after 72 hrs by CLSI method. Format: functional. To be noted: ATCC 32609, 72 h. The essentials: (§3)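 Susceptibility testing by a modified CLSI (formerly NCCLS) method against C. neoformans ATCC 90113, C. neoformans H99 (from Duke University) or C. gattii ATCC 32609. The top test concentration was 20 μg/mL. MIC is the lowest concentration allowing no detectable growth. IC50 is the concentration giving 50% growth inhibition.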

For series [5], the system named is Cryptococcus neoformans. As to the kind of experiment: Antifungal activity against Cryptococcus neoformans H99 assessed as growth inhibition measured after 72 hrs by CLSI method. Particulars: var grubii H99 . The series is classed as functional. The essentials: as §3
Series [6] is described as follows: Antifungal activity against Cryptococcus neoformans ATCC 90113 assessed as growth inhibition at 20 ug/ml measured after 72 hrs by CLSI method. The series is classed as functional. The essentials:
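Primary screen against C. neoformans ATCC 90113 by a modified CLSI method at 20 μg/mL. Growth inhibition above 50% at this concentration was scored as active and taken to further testing.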

Series [7] is described as follows: Cytotoxicity against African green monkey Vero cells assessed as reduction in viable cells measured after 48 hrs by neutral red dye-based method. The series is classed as toxicity, cell-based. To be noted: African green monkey (Chlorocebus sabaeus). The method, boiled down: as §1
Series [8] is described as follows: Antifungal activity against Cryptococcus neoformans ATCC 90113 assessed as growth inhibition measured after 72 hrs by CLSI method. Format: functional. The method, boiled down:
as §3

Series [9] can be described thus: Selectivity index, ratio of IC50 for pig LLC-PK1 cells to MIC for Cryptococcus neoformans ATCC 90113. Format: toxicity, cell-based. To be noted: read-out: Selectivity Index. The essentials: as §2

For `CC(C)C(=O)c1c(O)cc(O)c(Cc2ccc(C(C)C)cc2)c1O`, the 50% inhibitory concentration (IC50) at 48 h in [1] and in [7] was above 50 µg/mL each time. The selectivity ratio in [2] and in series [9] was above 33.3 throughout. Besides, the MIC (as a rule, the smallest concentration in the dilution series that meets the test's criterion for growth inhibition) in series [3] worked out at 10 µg/mL (≈ 30.4 µM); in [4] it was 2.1 µg/mL (≈ 6.39 µM); in series [5], 2.1 µg/mL (≈ 6.39 µM); in series [8] it was 1.5 µg/mL (≈ 4.57 µM). The growth inhibition (GI) in series [6] was above 50%.

As for `CC(C)C(=O)c1c(O)cc(O)cc1OCc1c(F)cccc1Cl`, the IC50 at 48 h in series [1] and in series [7] was above 50 µg/mL in each case. Moreover, the selectivity ratio in series [2] and in [9] was above 10 in each case. Moreover, the outcome in series [3] was Active. In addition, the values for the MIC in series [4], in series [5] and in [8] were 5 µg/mL (≈ 14.8 µM), 8.3 µg/mL (≈ 24.5 µM) and 5 µg/mL (≈ 14.8 µM), respectively. In addition, the growth inhibition (GI) in series [6] is above 50%.

Take `CC(C)C(=O)c1c(O)cc(O)c(C(=O)C(C)C)c1O`: the values for the IC50 at 48 h in series [1] and in series [7] were 17.5 µg/mL (≈ 65.7 µM) and 11.5 µg/mL (≈ 43.2 µM), respectively. Moreover, the selectivity ratio amounted to 4.6 in [2] and 7 in series [9]. The MIC was determined as 1.3 µg/mL (≈ 4.88 µM) in series [3], 2.1 µg/mL (≈ 7.89 µM) in series [4], 3.3 µg/mL (≈ 12.4 µM) in [5] and 2.5 µg/mL (≈ 9.39 µM) in series [8]. For the same compound, in series [6], the growth inhibition (GI) was above 50%.
